Measurements published in ChEMBL document CHEMBL3244351, “Aroyl- and arylisoquinolineacetic acids as antiinflammatory agents” (1978).
Activity calls are given as the source filed them. No cut-off for these calls is given here.

Key:
Rattus norvegicus [1] = assay: Antiinflammatory activity in Evans blue carrageenan-induced pleural effusion rat model assessed as decrease in volume of pleural fluid at 100 mg/kg relative to control; parameters: scale not given: the % may be the effect or the level left
Rattus norvegicus [2] = assay: Antiinflammatory activity in adjuvant-induced arthritic rat chronic inflammation model assessed as […] at 31.6 mg/kg; format: functional, organism-based; parameters: dose 31.6 mg/kg
Rattus norvegicus [3] = assay: Antiinflammatory activity in carrageenan-induced rat assessed as efficacy ratio for reduction in pleural effusion at 316 mg/kg, po after 5 hrs by Evans blue assay relative to control; format: functional
Summary of the method: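 Rats given 316 mg/kg orally (two rats), then intrapleural injection of 5 mL 0.075% Evans blue/0.5% carrageenan type 7. Pleural effusion volume measured at 5 h. Efficacy ratio is control effusion volume divided by treated effusion volume, judged by sequential analysis; a ratio ≥1.30 counts as active.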

Compound | Activity (Rattus norvegicus [1]) | Activity (Rattus norvegicus [2]) | T/C (Rattus norvegicus [3])
NC(=O)Cc1cc2ccccc2c(-c2ccc(Cl)cc2)n1 | 22% | inactive | 
CCOC(=O)c1nc(-c2ccccc2)c2ccccc2c1OC(C)=O | inactive |  | 1.06
O=C(O)c1cc2ccccc2c(C(=O)c2ccccc2)n1 |  |  | 1.28
O=C(O)c1ccc2ccccc2c1 [BETA-NAPHTOIC ACID] | inactive |  | 1.13
Br.Cc1cc2ccccc2c(C(=O)c2ccccc2)n1 | inactive |  | 0.93
NC(=O)Cc1cc2ccccc2c(-c2ccccc2)n1 | 14% |  | 1.33
NC(=O)Cc1cc2ccccc2c(C(=O)c2ccccc2)n1 | inactive |  | 0.9
Br.CCOC(=O)Cc1cc2ccccc2cn1 |  |  | 1.2
O=C(O)c1cc2ccccc2c(-c2ccccc2)n1 | inactive |  | 1.26
CCCCC1C(=O)N(c2ccccc2)N(c2ccccc2)C1=O |  | Active | 
Br.CCOC(=O)c1cc2ccccc2cn1 | 1% |  | 1.97
Br.O=C(c1ccccc1)c1nccc2ccccc12 | inactive |  | 0.83
Br.O=C(c1ccccc1)c1ccccn1 | inactive |  | 1.23
NC(=O)Cc1cnc(-c2ccccc2)c2ccccc12 | 9% |  | 
